# Screening data from PubChem BioAssay.
# This is a sample that favours compounds with a hit; in the whole collection about 2% have one here.
# TROY signal inh: TROY signaling inhibition. Q293 LMP1-TROYcd NF-kB luciferase reporter, 4 h. inhibition, % at 10 µM. hit rate 0.98% among 360,000. AID 1347056;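 active = compounds whose plate-normalised and pattern-corrected inhibition of the luciferase reporter signal at the single screening dose is 50% or more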
# LMP1 NFkB inh: reduces LMP1-driven NF-kappaB luciferase signal; AID 504558; inhibition, % at 12.5 µM; LMP1-induced NF-kappaB luciferase reporter cells, luminescence; hit rate 0.69% among 350,000; in the data active = inhibition above about 41%;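 note: 0% = neutral control wells and 100% = reference inhibitor control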
# NR2E3 ag-1: agonists of human nuclear receptor NR2E3. GST-NR2E3/biotin-RetCOR TR-FRET, 1536-well. Q9Y5X4. hit rate 0.12% among 320,000. AID 2300. inhibition of corepressor binding, % at 4.78 µM;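 active = percent inhibition above the cutoff of mean plus 3 SD of all tested compounds, set per screening campaign, cut at about 20% in these data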;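 note: 0% = DMSO wells and 100% = biotin wells as full block of FRET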
# Target sequence (Q9Y5X4 whole entry, looked up): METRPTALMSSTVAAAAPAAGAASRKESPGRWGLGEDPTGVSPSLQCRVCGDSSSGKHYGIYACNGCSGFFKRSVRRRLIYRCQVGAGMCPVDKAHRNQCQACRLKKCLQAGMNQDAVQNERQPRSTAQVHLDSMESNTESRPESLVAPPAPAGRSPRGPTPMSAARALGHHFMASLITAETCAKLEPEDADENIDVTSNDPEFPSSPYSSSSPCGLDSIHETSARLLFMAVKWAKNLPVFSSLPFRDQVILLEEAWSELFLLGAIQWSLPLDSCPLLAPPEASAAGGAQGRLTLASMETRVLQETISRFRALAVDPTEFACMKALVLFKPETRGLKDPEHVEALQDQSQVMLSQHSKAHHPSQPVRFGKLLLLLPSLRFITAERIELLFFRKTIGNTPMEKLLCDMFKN
#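 System: GST-NR2E3 and biotin-RetCOR proteins; probe or stimulus: 7 nM biotin-RetCOR; doses: compound at 4.8 µM, single dose; schedule: Compound–protein incubation for 5 h at 4 °C; detection: time-resolved FRET; read-out: percent inhibition; controls: biotin wells as high control, 0.6% DMSO wells as low control; format: 1536-well plates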
# HIF activator: HIF pathway transcriptional activation; U2OS HRE-luciferase reporter, luminescence; normalized: DMSO 0%, desferrioxamine 100%; activation, % at 7.5 µM (by protocol); hit rate 0.32% among 300,000;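 active = mean activation of at least 10% of the iron chelator positive control signal, with at least half of replicates also reaching 10%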
# NR2E3 ag-2: human photoreceptor-specific nuclear receptor agonism; inhibition of corepressor binding, % at 3.98 µM; Q9Y5X4; AID 602229; CHO-S Gal4-NCOR/VP16-NR2E3 two-hybrid, luciferase; hit rate 0.35% among 360,000;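 active = inhibition above the mean of all tested compounds plus 3 SD, cut at about 70% in these data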;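 note: 0% = DMSO with NR2E3 transfected cells and 100% = cells lacking NR2E3 construct; higher means lower luciferase signal from less NR2E3 corepressor binding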
# NR2E3 ag conf: NR2E3 agonism confirmed in two-hybrid assay | hit rate 51% among 2,300 | CHO-S mammalian two-hybrid NR2E3-NCOR, luciferase luminescence | shares compounds with NR2E3 ag-2 | AID 624378 | inhibition, % at 3.98 µM;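 active = average inhibition above a cutoff equal to the mean inhibition of all tested compounds plus one SD, cut at about 70% in these data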;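 note: 0% = DMSO in NR2E3 cells and 100% = DMSO in cells lacking NR2E3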
# VP16 counter: GAL4-VP16 reporter inhibition in NR2E3 agonist counterscreen. shares compounds with NR2E3 ag-2. CHO-S GAL4-VP16 luciferase reporter, luminescence. inhibition, % at 3.98 µM. hit rate 29% among 2,300;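 active = mean inhibition above a cutoff equal to the average over all tested compounds plus one standard deviation, cut at about 70% in these data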;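 note: luciferase from a UAS reporter driven by GAL4-VP16 transactivation; 0% = DMSO with VP16-transfected cells and 100% = DMSO with cells lacking VP16; higher means less reporter light so more repression of VP16 activity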
# Starred values were filed as active, the others as inactive; / = not tested or not shown.
SMILES,TROY signal inh,LMP1 NFkB inh,NR2E3 ag-1,HIF activator,NR2E3 ag-2,NR2E3 ag conf,VP16 counter
Nc1nc(-c2ccccn2)nc(N)c1Cc1c(F)cccc1Cl,-30.0,11.1,-2.5,6.6,86.4*,97.9*,22.7
O=C(CNC(=O)c1ccccc1F)N/N=C/c1ccc2c(c1)OCO2,-39.4,-22.9,0.1,1.0,-66.8,/,/
N#Cc1ccccc1S(=O)(=O)N1CCN(CC(O)COc2ccccc2F)CC1 (stereo not drawn),3.3,0.7,0.4,-29.0,2.5,/,/
CC1(Cc2cccc(F)c2)C(=O)Nc2ccc(-c3cccnc3)cc21 (stereo not drawn),40.6,/,/,/,-41.9,/,/
O=C(Nc1ccccc1C(=O)Nc1nnc(C(F)(F)F)s1)c1ccccc1Cl,66.4*,36.7,2.0,-0.8,99.9*,100.6*,92.6*
CCN1CCN(Cc2ccc(NC(=O)Nc3ccc(OC)cc3)cc2)CC1,-29.5,-11.0,0.5,/,-29.2,/,/
CCC(=O)Nc1cccc(NC(=O)c2cc3ccccc3o2)c1,-55.8,-17.6,-0.9,3.0,-114.1,/,/
O=C(NCc1ccco1)c1cccc(NC(=O)c2ccccc2)c1,-9.0,6.4,-2.5,1.4,50.4,23.3,21.7
CN(CC1COc2ccccc2O1)C(=O)c1ccc(Cl)c(S(=O)(=O)N2CCCCCC2)c1 (stereo not drawn),15.4,7.8,-1.7,/,-9.1,/,/
COc1ccc(CCn2c(C)cc(C(=O)CN3C(=O)C(=O)N(Cc4ccco4)C3=O)c2C)cc1,-13.1,-5.4,4.2,/,-17.7,/,/
Oc1ccccc1N=Nc1nc(-c2ccccc2)c(-c2ccccc2)[nH]1,21.2,84.2*,3.7,220.2*,81.5*,68.2,42.6
O=C(N/N=C1/CCc2ccccc21)C1CC1,-13.3,-9.6,-1.7,0.3,-21.1,/,/
COc1cccc2c1C(=O)c1c(O)c3c(c(O)c1C2=O)CC(O)(C(=O)CO)CC3OC1CC(N(C)C)C(O)C(C)O1 (stereo not drawn),56.5*,87.3*,/,/,100.8*,99.2*,94.0*
CC1CCN(C2=NC(=O)/C(=C/c3cccc(O)c3)S2)CC1,25.3,-2.8,0.2,2.5,-30.9,/,/
CC(C)(C)CC(C)(C)c1ccc(O)c(Cc2ccc(Cl)cc2Cl)c1,43.0,-16.4,/,/,-4.4,/,/
N#Cc1c(NC(=O)C2CC=CCC2C(=O)O)sc2c1CCCCCC2 (stereo not drawn),-3.6,-9.9,5.7,-0.2,-11.9,/,/
O=C(Nc1ccccc1)Nc1cc(OCC(F)(F)F)cc(OCC(F)(F)F)c1,43.0,-4.9,/,-1.0,63.9,30.5,40.2
CC(=NNC(=S)N1CCN(C2CCCCCC2)CC1)c1ccccn1,-1.7,16.0,/,/,77.9*,18.8,-6.7
CCOc1ccc(N=Cc2c(O)c3ccccc3oc2=O)cc1,28.7,0.2,-3.2,0.2,-1.0,/,/
Cc1cc(/C=N/n2cnnc2)c(C)n1-c1ccc(OCc2ccc(F)cc2)cc1,1.9,22.6,1.4,0.5,48.2,96.4*,84.8*
O=C(NCC(c1ccccc1Cl)N1CCCC1)C1CCN(C(=O)Nc2ccccc2)CC1 (stereo not drawn),8.8,-0.6,1.9,/,1.7,/,/
O=S(=O)(c1ccc(Cl)cc1)N1CCN(c2ncnc3sccc23)CC1,22.2,10.0,/,/,95.0*,93.5*,72.2*
CCN(C(=O)COC(=O)CNC(=O)c1ccc(F)cc1)C1CCS(=O)(=O)C1 (stereo not drawn),2.5,11.6,-1.0,-1.2,4.9,/,/
O=C(NCC1CCCO1)c1cc([N+](=O)[O-])ccc1N1CCC(Cc2ccccc2)CC1 (stereo not drawn),0.8,2.9,2.0,/,-3.6,/,/
COc1ccc(CNS(=O)(=O)c2ccc3c(c2)CCN3C(=O)C2CC2)cc1,12.4,9.6,1.2,-0.1,49.2,58.1,48.1
SMILES,TROY signal inh,LMP1 NFkB inh,NR2E3 ag-1,HIF activator,NR2E3 ag-2,NR2E3 ag conf,VP16 counter
COC(=O)C1=C(C)N(Cc2ccccc2)C(=NCCCCO)N[C@H]1CCc1ccccc1,1.7,2.1,4.5,-0.4,16.4,/,/
Cc1ccc2c(c1)N(C(=O)CCC(=O)NCc1cccnc1)CC(C)O2 (stereo not drawn),8.5,-3.7,-4.8,-0.2,-3.7,/,/
C=CCn1c(O)c(N=NC(=S)Nc2ccccc2C)c2cc(S(=O)(=O)N3CCOCC3)ccc21,-10.2,43.0*,1.4,0.1,62.9,23.0,25.9
CN(CCNC(=O)CCNC(=O)Cn1ccc2ccccc2c1=O)Cc1ccccc1,4.2,-5.9,-3.9,-0.1,5.8,/,/
CN1c2ccccc2C(O)=C(C(=S)Nc2ccc(F)c(Cl)c2)S1(=O)=O,-13.7,4.0,-3.3,0.0,49.4,88.3*,58.5
Cc1ccc(S(=O)(=O)Nc2nc3ccccc3nc2NCc2ccco2)cc1,-18.5,-19.8,5.7,3.2,-73.5,/,/
O=C(Nc1ccc(S(=O)(=O)N2CCN(Cc3ccccc3)CC2)cc1)c1cnccn1,27.5,10.3,3.2,-0.4,61.0,86.0*,71.3*
Cc1cc(C(=O)COC(=O)CNC(=O)c2ccccc2)c(C)n1CC1CCCO1 (stereo not drawn),5.3,13.1,-2.3,-1.2,6.5,/,/
Cc1cc(Cl)ccc1OC(C)C(=O)Nc1ccc(C(=O)Nc2ccccc2C(=O)O)cc1 (stereo not drawn),56.9*,9.7,4.4,-0.4,52.6,10.2,32.1
N#Cc1cnn(-c2ccccc2)c1NC(=O)CN1CCOCC1,10.1,/,-0.2,-0.3,11.4,/,/
COc1ccc(/C(C)=N/NC(=S)NCCc2ccccc2)c(O)c1,1.7,12.5,2.2,0.3,48.5,-17.7,-1.2
O=C(C1CCC1)N1CCc2cc(S(=O)(=O)NCCN3CCN(c4ccccc4F)CC3)ccc21,21.9,14.5,5.9,0.5,61.5,69.9,55.4
COC(=O)c1sc(-c2ccc(Cl)cc2)cc1NC(=O)c1ccccc1C(=O)O,-43.2,-0.1,-6.2,1.4,-81.3,/,/
CCSc1nnc(NC(=O)CCNC(=O)c2ccccc2Cl)s1,-11.9,2.6,/,/,-20.1,/,/
Cc1cccc(C)c1NS(=O)(=O)c1ccc(-c2cnc(C3CC3)o2)cc1,46.1,12.1,1.6,1.5,70.2*,54.9,20.7
O=c1cnc2ccccc2n1Cc1ccccc1,-21.2,4.1,/,/,12.6,/,/
COCCCNC(=S)N/N=C/c1ccccc1O,-16.3,10.4,3.0,/,73.8*,-37.1,-11.4
COc1ccc(-c2csc(NC(=O)Cc3cc(OC)c(OC)c(OC)c3)n2)cc1OC,23.3,12.2,-1.6,0.0,47.8,10.4,44.2
COC(=O)C(Cc1ccccc1)NC(=O)CNC(=O)c1ccc(Br)o1 (stereo not drawn),9.1,-3.7,4.3,/,-27.8,/,/
Cc1cnc(NC(=O)c2sc3ccccc3c2Cl)s1,49.0,17.4,2.9,-1.3,-148.8,/,/
CC(C)n1c(-c2ccc(C(C)(C)C)cc2)n[nH]c1=S,8.8,12.3,2.3,0.3,79.4*,83.7*,69.5
